The values below come from ChEMBL document CHEMBL2417467, “Antiproliferative cardiac glycosides from the latex of Antiaris toxicaria” (J Nat Prod, 2013).

Experiment [1] is described as follows: Induction of apoptosis in human NIH-H460 cells at 20 nM after 36 hrs by microscopic analysis relative to control. Type of experiment: functional. The method, boiled down: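 NIH-H460 cells were exposed to vehicle or 20 nM in serum-free medium for up to 36 h. Detached and attached cells were pooled and stained with 50 μg/mL DAPI plus 100 μg/mL RNase A at 37 °C for 20 min. Apoptotic cells were scored by cytoplasmic shrinkage, membrane blebbing and nuclear condensation/fragmentation, and reported as % apoptotic cells.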

Experiment [2] deals with NIH-H460. In words: Induction of apoptosis in human NIH-H460 cells assessed as increase in PARP cleavage at 20 nM after 24 hrs by Western blotting analysis. In kind it is functional, cell-based. In short, it runs like this: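 Western blot of NIH-H460 lysates (8% SDS-PAGE, PVDF) probed overnight at 4 °C with anti-PARP (1:1000) to detect cleavage. Detection was by ECL, with β-actin reprobe as loading control. Cleavage was examined at 24 h post-treatment.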
(In western blotting, separated proteins are transferred to a membrane and probed.)

Experiment [3] relates to NIH-H460. The experiment in a line: Induction of apoptosis in human NIH-H460 cells assessed as caspase-3 activation at 20 nM after 24 hrs by Western blotting analysis. Type of experiment: functional, cell-based.
For experiment [4], the system named is NIH-H460. In words: Induction of apoptosis in human NIH-H460 cells assessed as localization of Nur77 in nucleus at 20 nM after 3 hrs by immunofluorescence microscopic analysis. Type of experiment: functional, cell-based. The method, boiled down: (§1)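 NIH-H460 cells on slides were treated with 20 nM for 3 h, then given MitoTracker Red (25 nM) for 15 min. Cells were permeabilised with 0.01% digitonin in PBS for 30 min and blocked with 1% BSA for 30 min. Anti-Nur77 (1:200) was applied for 3 h at RT, then FITC/Cy3 anti-rabbit IgG for 1 h. DAPI marked nuclei, and images were taken by confocal microscopy.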

The subject of experiment [5] is NIH-H460. In words: Induction of Nur77 protein expression in human NIH-H460 cells at […] by Western blotting analysis. In kind it is functional, cell-based. The method, boiled down:
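NIH-H460 cells were treated with vehicle or compound, either at 2.5–40 nM for 3 h or at 20 nM over a time course. Equal amounts of lysate were run on 8% SDS-PAGE and blotted to PVDF. Membranes were blocked in 5% milk/TBST and probed overnight at 4 °C with anti-Nur77 (1:1000). Bands were detected by ECL, with β-actin reprobe as loading control.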

Experiment [6] relates to NIH-H460. The experiment in a line: Induction of apoptosis in human NIH-H460 cells assessed as localization of Nur77 in cytoplasm at 20 nM after 3 hrs by immunofluorescence microscopic analysis. Type of experiment: functional, cell-based. The method, boiled down: as §1
The test system of experiment [7] is NIH-H460. The experiment in a line: Induction of apoptosis in human NIH-H460 cells assessed as localization of Nur77 in mitochondria at 20 nM after 3 hrs by immunofluorescence microscopic analysis. In kind it is functional, cell-based. In short, it runs like this:
as §1

Experiment [8] in a line: Cytotoxicity against human NIH-H460 cells assessed as cell viability at 50 nM after 48 hrs by MTT assay relative to control. As to conditions: NIH-H460, 48 h. Type of experiment: functional. In short, it runs like this:
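NIH-H460 cells (RPMI 1640, 10% FBS, 1% L-glutamine, penicillin/streptomycin) were seeded at 1 × 10^4 cells/well and exposed to 50 nM for 48 h. MTT was then added at 0.5 mg/mL final in medium for 2 h in the dark at 37 °C. Formazan was dissolved in DMSO for 15 min at RT and read at 570 nm. Output was inhibitory rate (%).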
Background: Tetrazolium dyes change colour on reduction, which living cells bring about.

Active and inactive are the calls of the source. The rule behind the calls is not given here.

What is called inhibition is the percentage by which the read-out fell short of the control. With `C[C@H]1O[C@@H](O[C@H]2CC[C@]3(C=O)[C@H]4C[C@@H](O)[C@]5(C)[C@@H](C6=CC(=O)OC6)CC[C@]5(O)[C@@H]4CC[C@]3(O)C2)[C@H](O)[C@H](O)[C@@H]1O`, in experiment [1], the Activity turned out to be 22.3%. Moreover, the outcome in the experiment with NIH-H460 [2], in the experiment on NIH-H460 [3], in the experiment on NIH-H460 [4], with NIH-H460 [5], in the experiment with NIH-H460 [6] and in the experiment with NIH-H460 [7] was Active. Further, the inhibition at 0.05 µM in experiment [8] was 78.9%.
